Bioassay records (PubChem)
PAFAH1B2 inh: PAFAH1B2 enzyme inhibitors, primary screen, biochemical, fluorescence polarization, human; Platelet-activating factor acetylhydrolase IB subunit alpha2 (Homo sapiens), P68402; recombinant PAFAH1B2, FP-rhodamine activity probe; inhibition, % at 3.39 µM; hit rate 1.2% among 340,000;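 active = inhibition above the mean of all tested compounds plus 3 SD, cut at about 24% in these data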;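 note: 0% = enzyme with DMSO and 100% = wells lacking PAFAH1B2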
Target sequence (P68402 whole entry, looked up): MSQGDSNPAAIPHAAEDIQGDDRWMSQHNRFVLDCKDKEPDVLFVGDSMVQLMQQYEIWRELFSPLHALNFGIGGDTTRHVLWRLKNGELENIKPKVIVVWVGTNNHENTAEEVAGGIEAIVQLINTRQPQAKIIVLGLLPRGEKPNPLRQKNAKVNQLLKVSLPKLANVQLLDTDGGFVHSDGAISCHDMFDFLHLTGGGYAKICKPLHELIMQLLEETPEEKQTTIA
pPAFAH inh: pPAFAH enzyme inhibitors, primary screen, biochemical, fluorescence polarization, human. recombinant pPAFAH, FP-rhodamine probe fluorescence polarization. inhibition, % at 3.39 µM. hit rate 1.5% among 330,000. AID 463082, 2010;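 active = inhibition above the mean inhibition across the screen plus 3 SD, cut at about 25% in these data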;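 note: inhibitors block binding of the rhodamine activity-based probe so polarization drops; 0% = enzyme with DMSO and 100% = wells lacking pPAFAH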
PAFAH2 inh: PAFAH2 enzyme inhibitors, primary screen, biochemical, fluorescence polarization, human; Platelet-activating factor acetylhydrolase 2, cytoplasmic (Homo sapiens), Q99487; AID 492956, 2010; hit rate 0.99% among 340,000; recombinant PAFAH2, FP-rhodamine activity probe; inhibition, % at 3.39 µM;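 active = inhibition above the mean over all tested compounds plus 3 SD, cut at about 30% in these data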;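 note: inhibitors block probe labeling of enzyme so polarization drops; 0% = enzyme with DMSO and 100% = wells lacking PAFAH2 protein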
NR3A LBD binder: binders of NR3A ligand-binding domain, primary screen, biophysical, differential scanning fluorimetry, uHTS | Glutamate receptor ionotropic, NMDA 3A (GRIN3A) ligand-binding domain | NR3A LBD differential scanning fluorimetry, Tm shift; 0% = protein alone, 100% = glycine-bound protein | Tm shift relative to glycine control, % at 25 µM | hit rate 2.5% among 340,000 | AID 1259313, 2017;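 active = melting temperature shift of at least 10% of the positive control shift, at one fixed dose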
PAFAH1B3 inh: PAFAH1B3 enzyme inhibitors, primary screen, biochemical, fluorescence polarization, human; AID 492972, 2010; hit rate 0.28% among 340,000; inhibition, % at 3.39 µM; recombinant PAFAH1B3, FP-rhodamine probe;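 active = inhibition above the screen-wide average of all tested compounds plus 3 SD, cut at about 25% in these data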;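 note: 0% = enzyme with DMSO only and 100% = wells lacking PAFAH1B3 protein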
Target sequence (Q15102 whole entry, looked up): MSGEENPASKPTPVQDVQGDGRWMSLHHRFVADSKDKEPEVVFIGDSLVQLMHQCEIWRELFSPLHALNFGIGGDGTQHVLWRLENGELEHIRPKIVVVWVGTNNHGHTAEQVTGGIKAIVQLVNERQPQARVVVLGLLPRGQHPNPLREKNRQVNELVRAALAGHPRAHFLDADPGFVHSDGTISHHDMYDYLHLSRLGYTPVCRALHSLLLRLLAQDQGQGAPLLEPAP
UCH37 DUB inh: inhibitors of human UCH37 deubiquitinase, primary screen, biochemical, Ub-AMC cleavage, fluorescence | purified proteasome/UCH37 | Ubiquitin carboxyl-terminal hydrolase isozyme L5 (Homo sapiens), Q9Y5K5 | inhibition, % (concentration not given with the values) | hit rate 0.33% among 330,000;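 active = mean inhibition over replicate wells above about 20%, limit read from the data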;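 note: 0% = compound-free wells with enzyme and 100% = wells lacking proteasome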
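Material: Human UCH37 enzyme supplied as purified proteasome complex | Schedule: 30 min compound-proteasome preincubation then 25 min substrate reaction, room temperature | Detection: AMC fluorescence from Ub-AMC cleavage, excitation 355 nm, emission 460 nm | Benchmarks: Wells without proteasome as full block, compound-free enzyme plus substrate as uninhibited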
* hit, by the source's call. Hits are enriched below; roughly 4.8% of the tested compounds scored in any of these assays.

Screening O=C(COc1ccc(/C=N/NC(=O)c2ccccc2O)cc1)Nc1ccccc1 returned PAFAH1B2 inh -4.1, pPAFAH inh 4.1, PAFAH2 inh -2.2, NR3A LBD binder 15.8* and PAFAH1B3 inh 3.3.
COc1cc2[nH]c(=S)nc(NCc3ccc(Cl)cc3)c2cc1OC was read as PAFAH1B2 inh 4.0, pPAFAH inh 0.0, PAFAH2 inh 6.0, NR3A LBD binder 35.0*, PAFAH1B3 inh 13.0 and UCH37 DUB inh -6.7.
COC(=O)c1ccccc1Sc1c(C=NOCc2ccc(Cl)cc2)c(C(F)(F)F)nn1C was read as UCH37 DUB inh 4.0.
For CCN(CC)S(=O)(=O)c1ccc(C(=O)N2CCc3ccccc32)cc1 the results were PAFAH1B2 inh 0.1, pPAFAH inh -1.1, PAFAH2 inh 10.6, NR3A LBD binder -1.1, PAFAH1B3 inh 4.1 and UCH37 DUB inh 2.4.
For N#CC(c1ccc(=O)[nH]n1)c1ccc(Cl)cc1Cl (stereo not given) the results were PAFAH1B2 inh 6.3, pPAFAH inh 34.0*, PAFAH2 inh 0.9, NR3A LBD binder 0.5, PAFAH1B3 inh 3.2 and UCH37 DUB inh 1.1.
`O=C(NC(=S)NCCc1ccccn1)c1ccco1` gave PAFAH1B2 inh 1.6, pPAFAH inh -0.9, PAFAH2 inh 4.9, NR3A LBD binder 243.9*, PAFAH1B3 inh 5.6 and UCH37 DUB inh -0.1.
`O=C(COC(=O)C12CC3CC(CC(Cl)(C3)C1)C2)N1CCCCC1` gave PAFAH1B2 inh 29.1*, pPAFAH inh -8.1, PAFAH2 inh 1.9, NR3A LBD binder -1.2, PAFAH1B3 inh 13.0 and UCH37 DUB inh -2.2.
Screening CC1CCCN(c2nc(-c3cccnc3)nc3scc(-c4ccccc4)c23)C1 (stereo not given) returned PAFAH1B2 inh -7.8, pPAFAH inh -2.0, PAFAH2 inh -5.0, NR3A LBD binder 11.6*, PAFAH1B3 inh -6.1 and UCH37 DUB inh -25.6.
For Cc1[nH]c2ccccc2c1C=NNC(=O)CNC(=O)COc1ccccc1 the results were UCH37 DUB inh 2.8.
CSc1nc(C=C2C=Nc3ccccc32)c(O)n1C was read as UCH37 DUB inh 7.8.
C(=NNc1ccc2ccccc2n1)c1ccc2c(c1)OCCO2 was read as UCH37 DUB inh -74.6.
CCOc1ccc(CCNC(=O)c2ccc3c(=O)[nH]c4c(C(=O)NC(C)C)sc(=S)n4c3c2)cc1 was read as PAFAH1B2 inh 12.1, pPAFAH inh 29.1*, PAFAH2 inh 29.2, NR3A LBD binder -1.4, PAFAH1B3 inh 15.1 and UCH37 DUB inh 15.1.
For O=C1CC(C(=O)Nc2ccc(Cl)cc2)S/C(=N\N=Cc2ccco2)N1 (stereo not given) the results were UCH37 DUB inh 3.5.
For CC(C)c1c(C(=O)NN=Cc2ccc(Cl)cc2Cl)nnn1-c1nonc1N the results were UCH37 DUB inh 0.1.
For CN(C)Cc1c(C(=O)NN=Cc2ccncc2)nnn1-c1nonc1N the results were UCH37 DUB inh -0.1.
`COc1ccc(NC(=O)CC(C)=NNC(=O)c2cccs2)c([N+](=O)[O-])c1` gave UCH37 DUB inh 2.9.
`CCOC(=O)c1sc(NC(=O)c2cc(-c3ccccc3)nc3ccccc23)c(C#N)c1C` gave PAFAH1B2 inh 9.1, pPAFAH inh 10.7, PAFAH2 inh -8.6, NR3A LBD binder 24.3*, PAFAH1B3 inh 7.0 and UCH37 DUB inh 5.5.
Screening Cc1cccc(C=NNC(=O)c2ccccc2OCc2cccc(Br)c2)n1 returned UCH37 DUB inh 5.6.
